# Laboratory results from ChEMBL document CHEMBL4190353, “Synthesis, structure-activity relationships and preliminary mechanism of action of novel water-soluble 4-quinolone-3-carboxamides as antiproliferative agents” (Eur J Med Chem, 2017).
# Active and inactive are the calls of the source. The rule behind the calls is not given here.
# Key:
# HCT-116 [1] = experiment: Induction of apoptosis in human HCT116 cells assessed as viable cells level pre-incubated with 20 uM pan-caspase inhibitor Z-VAD-FMK for 5 hrs followed by compound addition and further incubated for 48 hrs by Annexin V-FITC/PI staining based cytometry (reference value: 98.7%); assay type: functional
# HCT-116 [2] = experiment: Induction of apoptosis in Bax-/- human HCT116 cells assessed as late apoptotic cells level pre-incubated with 20 uM pan-caspase inhibitor Z-VAD-FMK for 5 hrs followed by compound addition and further incubated for 48 hrs by Annexin V-FITC/PI staining based cytometry (reference value: 0.1%); assay type: functional; design: scale not given: the % may be the effect or the level left
# HepG2 = experiment: Cytotoxicity against human HepG2 cells assessed as reduction in cell viability incubated for 24 hrs by MTT assay; assay type: functional, cell-based; conditions: HepG2, 24 h
# Outline: (§1)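 Cells were kept in McCoy's 5A with 10% fetal bovine serum, streptomycin and 100 units·mL⁻¹ penicillin at 37 °C under 5% CO₂/95% air. Viability was read by MTT optical density. IC50 is the concentration that lowers optical density by 50% relative to untreated cells. Values are means with SD of at least three independent determinations.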
# HCT-116 [3] = experiment: Induction of apoptosis in Bax-/- human HCT116 cells assessed as viable cells level incubated for 48 hrs by Annexin V-FITC/PI staining based cytometry (reference value: 92.9%); assay type: functional
# Outline: (§2)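 Cells were plated at 5×10^5 per well and treated once 80% confluent. After trypsinisation and two washes in ice-cold PBS (pH 7.4), cells were stained with Annexin V-FITC and PI for 15 min at room temperature in the dark. Analysis was by flow cytometry. The legend gives vehicle or 4 µM for the p53-/- and Bax-/- lines.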
# HCT-116 [4] = experiment: Induction of apoptosis in Bax-/- human HCT116 cells assessed as early apoptotic cells level incubated for 48 hrs by Annexin V-FITC/PI staining based cytometry (reference value: 6.8%); assay type: functional; outline: as §2
# HCT-116 [5] = experiment: Induction of apoptosis in Bax-/- human HCT116 cells assessed as increase in cleaved PARP level at 4 to 16 uM by Western blot method; assay type: functional, cell-based
# Outline: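 Lysates were made in SDS buffer (2% SDS, 50 mM Tris-HCl pH 6.8) and quantified by BCA. Equal protein was run on 10% SDS-PAGE and transferred to PVDF. Membranes were blocked in 5% milk, probed overnight at 4 °C for cleaved PARP (1:1000) with GAPDH (1:5000), and detected with HRP secondary antibody and ECL.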
# HCT-116 [6] = experiment: Inhibition of colony formation of Bax-/- human HCT116 cells at 4 to 16 uM incubated for 24 hrs by crystal violet staining based photography; assay type: functional, cell-based
# Outline: (§3)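 Cells (HCT116, RKO, HCT116 p53-/-, HCT116 Bax-/-) seeded at 300 per well in 12-well plates for 48 h, then treated 24 h. Drug medium replaced with fresh medium; about 10 days later colonies stained 15 min with crystal violet, photographed and counted. Run in triplicate.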
# RKO = experiment: Inhibition of colony formation of human RKO cells incubated for 24 hrs by crystal violet staining based photography; assay type: functional, cell-based; outline: as §3
# HCT-116 [7] = experiment: Induction of apoptosis in human HCT116 cells assessed as necrotic cells level incubated for 48 hrs by Annexin V-FITC/PI staining based cytometry (reference value: 0.2%); assay type: functional
# HCT-116 [8] = experiment: Induction of apoptosis in human HCT116 cells assessed as G1 phase cells level at 4 uM incubated for 24 hrs by […]PI staining based cytometry (reference value: 65.2%); assay type: functional
# Outline: (§4)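 Cells were treated for 24 h, then fixed in 75% ethanol at -20 °C overnight. RNA was digested with 0.2 mg/mL RNase A for 30 min at 37 °C. Cells were stained with 50 µg/mL PI for 30 min in the dark, and DNA content was read by flow cytometry.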
# HCT-116 [9] = experiment: Induction of apoptosis in p53-/- human HCT116 cells assessed as viable cells level at 4 uM incubated for 48 hrs by Annexin V-FITC/PI staining based cytometry (reference value: 96.2%); assay type: functional
# Outline: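 HCT116 p53-/- cells (Vogelstein line) in McCoy's 5A with 10% FBS, 37 °C, 5% CO2. Seeded at 5×10^5 in 6-well plates, treated with vehicle or 4 μM at 80% confluence. After treatment, trypsinised, washed twice in ice-cold PBS pH 7.4, and stained in binding buffer with Annexin V-FITC and PI for 15 min at room temperature in the dark. Read by flow cytometry.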
# HCT-116 [10] = experiment: Inhibition of colony formation of human HCT116 cells incubated for 24 hrs by crystal violet staining based photography; assay type: functional, cell-based; outline: as §3
# HCT-116 [11] = experiment: Induction of apoptosis in human HCT116 cells assessed as late apoptotic cells level at 4 uM incubated for 24 hrs by Annexin V-FITC/PI staining based cytometry (reference value: 0.5%); assay type: functional
# HCT-116 [12] = experiment: Induction of apoptosis in human HCT116 cells assessed as G1 phase cells level at 2 uM incubated for 24 hrs by […]PI staining based cytometry (reference value: 65.2%); assay type: functional; outline: as §4
# MCF7 = experiment: Cytotoxicity against human MCF7 cells assessed as reduction in cell viability incubated for 24 hrs by MTT assay; assay type: functional, cell-based; conditions: MCF7, 24 h; outline: as §1
# HCT-116 [13] = experiment: […] of ROS generation in human HCT116 cells pre-treated with 7.5 mM GSH for […] followed by 8 uM compound addition and further incubated for 24 hrs by H2DCFDA dye based flow cytometry; assay type: functional, cell-based
# Outline: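 HCT116 cells pre-treated 5 h with H2O, 7.5 mM L-NAC or 7.5 mM GSH, then exposed to compound for 24 h. Cells collected, washed twice in PBS, and resuspended in serum-free McCoy's 5A with 10 nM H2DCFDA for 20 min at 37 °C in the dark. After two PBS washes, relative ROS measured by flow cytometry.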
# HCT-116 [14] = experiment: Induction of apoptosis in human HCT116 cells assessed as increase in cleaved PARP level pre-incubated with 20 uM pan-caspase inhibitor Z-VAD-FMK for 5 hrs followed by compound addition and further incubated for 48 hrs by Western blot method; assay type: functional, cell-based
# Outline: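 Cells were pretreated for 5 h with DMSO or 20 µM Z-VAD-FMK before compound exposure. Lysates were made in SDS buffer and quantified by BCA. Proteins were run on 10% SDS-PAGE, transferred to PVDF, and probed with cleaved PARP (1:1000) and GAPDH (1:5000) loading control, with ECL detection.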
# HCT-116 [15] = experiment: Induction of apoptosis in human HCT116 cells assessed as early apoptotic cells level incubated for 48 hrs by Annexin V-FITC/PI staining based cytometry (reference value: 1.1%); assay type: functional
# HCT-116 [16] = experiment: Inhibition of colony formation of human HCT116 cells pre-treated with 7.5 mM L-NAC for 2 hrs followed by 16 to 32 uM compound addition and further incubated for 24 hrs and measured after 10 days post dose in fresh medium by crystal violet staining based photography; assay type: functional, cell-based
# Outline: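 HCT116 seeded at about 300 per well in 12-well plates and grown 2 h. Pre-treated 2 h with H2O, 7.5 mM L-NAC or GSH, then exposed to compound for 24 h. Colonies grown 10 days in fresh medium, stained with crystal violet and counted. Triplicate wells.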
# HCT-116 [17] = experiment: Induction of apoptosis in human HCT116 cells assessed as early apoptotic cells level at 4 uM incubated for 24 hrs by Annexin V-FITC/PI staining based cytometry (reference value: 1.3%); assay type: functional
compound,measurement,setting,value
CCN(CC)CCCNC(=O)c1cn(CCCc2ccccc2)c2cc(Cl)ccc2c1=O.Cl,Activity,HCT-116 [1],80.4%
same,Activity,HCT-116 [2],0.9%
same,IC50,HepG2,3.94 µM
same,Activity,HCT-116 [3],65.1%
same,Activity,HCT-116 [4],33%
same,Activity,HCT-116 [5],Active
same,inhibition,HCT-116 [6],Active
same,inhibition,RKO,Dose-dependent effect
same,Activity,HCT-116 [7],4.6%
same,Activity,HCT-116 [8],42.4%
same,Activity,HCT-116 [9],72.1%
same,inhibition,HCT-116 [10],Dose-dependent effect
same,Activity,HCT-116 [11],4.8%
same,Activity,HCT-116 [12],46.7%
same,IC50,MCF7,5.02 µM
same,inhibition,HCT-116 [13],inactive
same,Activity,HCT-116 [14],inactive
same,Activity,HCT-116 [15],29.4%
same,inhibition,HCT-116 [16],inactive
same,Activity,HCT-116 [17],38.2%
